Reference: ChEMBL document CHEMBL1134638, “Synthetic 2-aroylindole derivatives as a new class of potent tubulin-inhibitory, antimitotic agents” (J Med Chem, 2001)
In brackets after ≈: the same amount, converted by molar mass.

Key:
SK-OV-3 [1] = assay: In vitro inhibitory activity against SK-OV-3 cells using XTT proliferation assay.; type: functional, cell-based; settings: Homo sapiens
Summary of the method: (§1)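 XTT proliferation assay measuring cellular metabolic activity after 48 h incubation with compound. Compounds dissolved in DMSO at 1 mg/mL stock. IC50 or estimates obtained by nonlinear regression. Each experiment at least in duplicate.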

HeLa [2] = assay: In vitro inhibitory activity against HeLa/KB cells using XTT proliferation assay.; type: functional, cell-based; settings: Homo sapiens; summary of the method: as §1
Tubulin beta chain [3] = molecular target: T1, Tubulin beta chain (Bos taurus, UniProt Q6B856); assay: Inhibition of tubulin polymerization.; type: functional
[4] = molecular target: Tubulin beta chain (Bos taurus) (UniProt Q6B856); assay: beta-Tubulin GTPase activity at 1 uM concentration
Summary of the method: (§2)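 MAP-free purified bovine brain tubulin (1 mg/mL) in PEM pH 6.6 with 1 mM MgCl2, 100 µM [α-32P]GTP and 1 M monosodium glutamate. Compound added beforehand, final 1% DMSO. Incubated 1 h at 37 °C, stopped with 1% SDS. GDP/GTP separated by PEI-cellulose TLC in 0.35 M (NH4)2CO3 and quantified by phosphorimager as the GDP/GTP ratio.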

[5] = molecular target: Tubulin beta chain (Bos taurus) (UniProt Q6B856); assay: beta-Tubulin GTPase activity at 10 uM concentration; summary of the method: as §2
Tubulin = Tubulin (Bos taurus, UniProt Q6B856+Q862L2+Q862F3); assay: Inhibition of tubulin polymerization; No effect at a concentration up to 10 uM; type: functional
Tumor Cell line = assay: Mean cytotoxicity against a panel of human tumor cell lines; type: functional
Summary of the method: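 Modified propidium iodide assay quantifying dead cells by DNA/RNA staining, run on a human tumor cell panel (breast, colon, stomach, lung, melanoma, ovary, renal, soft tissue lines). Growth inhibition expressed as % T/C; IC70 per line from concentration-viability plots. Mean IC70 is the geometric mean across lines; unreached values set to the lowest or highest concentration tested.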

SK-OV-3 [6] = assay: In vitro inhibitory activity against SK-OV-3 cells using XTT proliferation assay; type: functional, cell-based; settings: Homo sapiens; summary of the method: as §1
Tubulin beta chain [7] = molecular target: T1, Tubulin beta chain; assay: Inhibition of tubulin polymerization; type: functional
Summary of the method: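 Bovine brain tubulin with MAPs, prepared by polymerization/depolymerization cycles (0.8 mg/mL), incubated with compound (4 µg/mL for screening, a concentration range for IC50). Run in PEM buffer pH 6.6 with 1 mM GTP at 37 °C for 1 h. Microtubules collected on 0.22 µm filters, stained with amido black, eluted, absorbance read at 600 nm.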

HeLa [8] = assay: In vitro inhibitory activity against HeLa/KB cells using XTT proliferation assay; type: functional, cell-based; settings: Homo sapiens; summary of the method: as §1
U373 MG [9] = assay: Cell cycle arrest activity against U373 astrocytoma cells.; type: functional, cell-based, U-373MG ATCC; settings: Homo sapiens
Summary of the method: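 U373 cells (5 × 10^6) exposed to compound for 24 h at 37 °C, trypsinised, washed in PBS, fixed in 80% methanol 30 min on ice. Stained with 20 µg/mL propidium iodide plus 1 mg/mL RNase A in PBS/0.1% saponin, 30 min at 37 °C. DNA content read by flow cytometry; G2/M fraction modelled. IC50 by nonlinear regression of dose-response.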

U373 MG [10] = assay: Cytotoxicity against U373 astrocytoma cells.; type: functional, cell-based, U-373MG ATCC; settings: Homo sapiens; summary of the method: as §1
[11] = molecular target: Tubulin beta chain (Bos taurus) (UniProt Q6B856)
[12] = molecular target: Tubulin beta chain (Bos taurus) (UniProt Q6B856); remark: listed apart in the source

Sequence of Tubulin beta chain (Bos taurus) (Q6B856 whole entry): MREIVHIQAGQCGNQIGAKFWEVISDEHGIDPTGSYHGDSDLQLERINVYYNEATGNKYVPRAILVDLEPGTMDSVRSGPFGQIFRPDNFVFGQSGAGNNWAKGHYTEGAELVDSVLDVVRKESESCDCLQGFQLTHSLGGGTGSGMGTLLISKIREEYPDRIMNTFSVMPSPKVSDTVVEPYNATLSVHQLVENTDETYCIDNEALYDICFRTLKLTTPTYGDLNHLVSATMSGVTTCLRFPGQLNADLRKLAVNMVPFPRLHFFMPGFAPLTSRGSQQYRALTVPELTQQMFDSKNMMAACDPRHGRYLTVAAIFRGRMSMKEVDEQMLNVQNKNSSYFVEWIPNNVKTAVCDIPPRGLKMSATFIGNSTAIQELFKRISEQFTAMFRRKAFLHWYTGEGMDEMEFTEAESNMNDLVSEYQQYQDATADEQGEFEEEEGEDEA
T1 sequence (Q6B856 whole entry): as above

Row | Structure (SMILES) | IC50 (SK-OV-3 [1]) [nM] | IC50 (HeLa [2]) [nM] | IC50 (Tubulin beta chain [3]) [nM] | other results
1 | COc1ccc2[nH]c(C(=O)c3cccc(OC)c3[N+](=O)[O-])cc2c1 | > 9800 | > 9800 | > 10000 | –
2 | COC(=O)Nc1nc2cc(C(=O)c3cccs3)ccc2[nH]1 | – | – | – | GTPase Activity [4]: 4.9; GTPase Activity [5]: 9
3 | COc1ccc2[nH]c(C(=O)c3cccc(OCc4ccccc4)c3)cc2c1 | > 8600 | > 8600 | – | IC50 (Tubulin): No effect
4 | COc1ccccc1C(=O)c1cc2ccccc2[nH]1 | > 12700 | > 12700 | > 10000 | –
5 | COc1ccc2[nH]c(C(=O)c3cccc(N)c3C)cc2c1 | 11400 | 11400 | > 10000 | –
6 | COc1ccc2[nH]c(C(=O)c3cccc([N+](=O)[O-])c3C)cc2c1 | > 10300 | > 10300 | > 10000 | –
7 | COc1ccc2[nH]c(C(=O)c3cccc(SC(F)(F)F)c3)cc2c1 | – | – | – | IC50 (SK-OV-3 [6]): 630 nM; IC50 (Tubulin beta chain [7]): > 10000 nM; IC50 (HeLa [8]): 880 nM
8 | COc1ccc2[nH]c(C(=O)c3c(F)cccc3Cl)cc2c1 | > 10500 | > 10500 | > 10000 | –
9 | COc1ccc2[nH]c(C(=O)c3cc(OC)c(OC)c(OC)c3)cc2c1 | 58 | 29 | 990 | IC50 (U373 MG [9]): 36.1 nM; IC70 (Tumor Cell line): 0.17 µg/mL (≈ 0.498 µM); IC50 (U373 MG [10]): 73 nM
10 | COc1ccc2[nH]c(C(=O)c3ccc(C(C)(C)C)cc3)cc2c1 | > 10400 | > 10400 | – | IC50 (Tubulin): No effect
11 | COc1ccc2[nH]c(C(=O)c3ccc(C)cc3)cc2c1 | 1880 | 380 | 1500 | –
12 | CC[C@]1(O)C[C@H]2CN(CCc3c([nH]c4ccccc34)[C@@](C(=O)OC)(c3cc4c(cc3OC)N(C=O)[C@H]3[C@@](O)(C(=O)OC)[C@H](OC(C)=O)[C@]5(CC)C=CCN6CC[C@]43[C@@H]65)C2)C1 | – | – | – | GTPase Activity [11]: 5.3; GTPase Activity [12]: 0.09
13 | COc1cccc(C(=O)c2cc3cc(C)ccc3[nH]2)c1 | > 12100 | > 12100 | > 10000 | –
14 | COc1ccc2[nH]c(C(=O)c3cccc(OC)c3OC)cc2c1 | 3200 | 6400 | > 10000 | –
15 | COc1ccc2[nH]c(C(=O)c3ccc(F)cc3)cc2c1 | 7430 | 5570 | – | –
16 | COc1ccc2[nH]c(C(=O)c3ccccc3F)cc2c1 | 740 | 370 | 1000 | –
17 | COc1ccc2[nH]c(C(=O)c3ccccc3N)cc2c1 | 3760 | 3760 | 6700 | IC70 (Tumor Cell line): 1.44 µg/mL (≈ 5.41 µM)
18 | COc1ccc2[nH]c(C(=O)c3cccc(SC(F)F)c3)cc2c1 | – | – | – | IC50 (SK-OV-3 [6]): 360 nM; IC50 (Tubulin beta chain [7]): 2100 nM; IC50 (HeLa [8]): 390 nM

Row | Structure (SMILES) | IC50 (SK-OV-3 [1]) [nM] | IC50 (HeLa [2]) [nM] | IC50 (Tubulin beta chain [3]) [nM] | other results
19 | COc1ccc(C(=O)c2cc3cc(OC)ccc3[nH]2)c(OC)c1 | 1030 | 100 | 5600 | IC70 (Tumor Cell line): 1.74 µg/mL (≈ 5.59 µM)
20 | COc1ccc2[nH]c(C(=O)c3ccc(Br)cc3)cc2c1 | 910 | 910 | 4300 | IC70 (Tumor Cell line): 2.56 µg/mL (≈ 7.75 µM)
21 | CC(=O)O[C@H]1C(=O)[C@@]2(C)[C@H]([C@H](OC(=O)c3ccccc3)[C@]3(O)C[C@H](OC(=O)[C@H](O)[C@@H](NC(=O)c4ccccc4)c4ccccc4)C(C)=C1C3(C)C)[C@]1(OC(C)=O)CO[C@@H]1C[C@@H]2O | – | – | – | GTPase Activity [11]: 3.3; GTPase Activity [12]: 1.4
22 | COc1ccccc1C(=O)c1cc2cc(C)ccc2[nH]1 | 750 | 380 | 3500 | IC70 (Tumor Cell line): 2.03 µg/mL (≈ 7.65 µM)
23 | COc1ccc2[nH]c(C(=O)c3ccc(Cl)cc3)cc2c1 | 1750 | 3500 | 5000 | –
24 | COc1cc(C(=O)c2cc3ccccc3[nH]2)cc(OC)c1OC | 9640 | 6420 | – | IC50 (Tubulin): No effect
25 | COc1cc2c(c(OC)c1OC)-c1ccc(OC)c(=O)cc1[C@@H](NC(C)=O)CC2 [COLCHICINE] | 20 | 23 | – | –
26 | COc1ccc(C(=O)c2cc3cc(OC)ccc3[nH]2)cc1 | 11400 | 11400 | – | IC50 (Tubulin): No effect
27 | COc1ccc2[nH]c(C(=O)c3ccc(OC)c(OC)c3)cc2c1 | 1640 | 1320 | 810 | –
28 | CCc1ccc(C(=O)c2cc3cc(OC)ccc3[nH]2)cc1 | 11500 | 8900 | > 10000 | –
29 | CCCCCOc1ccc(C(=O)c2cc3cc(OC)ccc3[nH]2)cc1 | > 9500 | > 9500 | – | IC50 (Tubulin): No effect
30 | COc1ccc2[nH]c(C(=O)c3ccccc3[N+](=O)[O-])cc2c1 | > 10800 | > 10000 | > 10000 | –
31 | CCCc1ccc(C(=O)c2cc3cc(OC)ccc3[nH]2)cc1 | > 10900 | > 10900 | > 10000 | –
32 | COc1cc(OC)c(OC)c(C(=O)c2cc3cc(OC)ccc3[nH]2)c1 | 9370 | 8790 | – | IC50 (Tubulin): No effect
33 | COc1ccc2[nH]c(C(=O)c3c(F)cccc3F)cc2c1 | 8700 | 6960 | – | IC50 (Tubulin): No effect
34 | COc1ccc2[nH]c(C(=O)c3cccc4ccccc34)cc2c1 | – | – | – | IC70 (Tumor Cell line): 0.88 µg/mL (≈ 2.92 µM)
35 | COc1ccc2c(c1)cc(C(=O)c1ccccc1)n2CCN1CCOCC1 | – | – | – | IC70 (Tumor Cell line): 2.95 µg/mL (≈ 8.09 µM)

Continued, in another order:

Row | IC50 (SK-OV-3 [1]) [nM] | IC50 (HeLa [2]) [nM] | IC50 (Tubulin beta chain [3]) [nM] | Structure (SMILES) | other results
36 | 230 | 340 | 990 | COc1ccc2[nH]c(C(=O)c3cccc(N)c3)cc2c1 | –
37 | 19 | 19 | 810 | COc1cc(OC)cc(C(=O)c2cc3cc(OC)ccc3[nH]2)c1 | –
38 | 30 | 30 | 860 | COc1cc(C(=O)c2cc3cc(C)ccc3[nH]2)cc(OC)c1OC | IC70 (Tumor Cell line): 1.17 µg/mL (≈ 3.6 µM)
39 | 30 | 30 | 1500 | COc1ccc2[nH]c(C(=O)c3cccc(C(F)(F)F)c3)cc2c1 | –
40 | 100 | 100 | 850 | COc1ccc2[nH]c(C(=O)c3cccc([N+](=O)[O-])c3)cc2c1 | IC70 (Tumor Cell line): 1.4 µg/mL (≈ 4.73 µM)
41 | 380 | 1210 | 4800 | COc1ccc2[nH]c(C(=O)c3ccccc3C)cc2c1 | –
42 | 110 | 36 | 1290 | COc1ccc2[nH]c(C(=O)c3ccccc3OC)cc2c1 | IC70 (Tumor Cell line): 0.35 µg/mL (≈ 1.24 µM)
43 | 720 | 720 | 5200 | COc1ccc2[nH]c(C(=O)c3cc(C)ccc3C)cc2c1 | –
44 | 220 | 220 | 660 | COc1ccc2[nH]c(C(=O)c3cccc(O)c3)cc2c1 | –
45 | 11 | 11 | 530 | COc1cccc(C(=O)c2cc3cc(OC)ccc3[nH]2)c1 | IC50 (U373 MG [9]): 10.7 nM; IC70 (Tumor Cell line): 0.27 µg/mL (≈ 0.96 µM); IC50 (U373 MG [10]): 28 nM
46 | 15 | 26 | 390 | COc1ccc2[nH]c(C(=O)c3cccc(F)c3)cc2c1 | –
47 | 100 | 100 | 2500 | COc1ccc2[nH]c(C(=O)c3ccc(Cl)c(Cl)c3)cc2c1 | IC70 (Tumor Cell line): 1.34 µg/mL (≈ 4.19 µM)
48 | 88 | 59 | > 10000 | COc1ccc2[nH]c(C(=O)c3ccc(OC)c(OC)c3OC)cc2c1 | IC70 (Tumor Cell line): 0.73 µg/mL (≈ 2.14 µM)
49 | 240 | 270 | 850 | CCCC(=O)Oc1cccc(C(=O)c2cc3cc(OC)ccc3[nH]2)c1 | –
50 | 210 | 270 | 1700 | COc1ccc2[nH]c(C(=O)c3cccc(OC(F)(F)F)c3)cc2c1 | –
